One block for each compound: values may come before it. Activity calls are given as the source filed them. The calls are words filed in the database; no cut-off is given here.
Assays:
[1] = target: Amyloid-beta precursor protein (Homo sapiens) (UniProt P05067); test: Inhibition of amyloid beta (1 to 42) (unknown origin) self-aggregation at 10 uM after 24 hrs by ESI-IT-MS analysis
Outline: (§1)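 Aβ42 incubated 24 h at 30 °C with or without inhibitor; monomer (Aβ42m) and oxidized monomer (Aβ42m Ox) quantified by mass spectrometry with reserpine as internal standard. Residual monomer expressed versus t0 control; oxidized monomer expressed as fold over 24 h control. Test levels 2, 10 and 50 μM.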

[2] = system: T67; test: Antioxidant activity in human T67 cells assessed as decrease in TBHP-induced ROS generation at 10 uM pretreated for 4 hrs followed by TBPH addition for 30 mins by DCFDA dye based fluorescence assay; format: functional, cell-based
[3] = system: T67; test: Pro-oxidant activity in human T67 cells assessed as induction of mitochondrial ROS generation after 4 hrs by MitoSOX Red probe based fluorescence assay; format: functional, cell-based
Outline: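 T67 cells treated 4 h with compound at 1–10 μM; mitochondrial superoxide read by MitoSOX Red fluorescence. Antimycin A (10 μM) as positive control. n = 8; one-way ANOVA with Dunnett's test versus untreated control.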

[4] = species on record: Rattus norvegicus; test: Neurotoxicity in rat mixed cortical neurons assessed as neuronal cell death up to 50 uM after 48 hrs by trypan blue dye based phase contrast microscopic analysis; format: toxicity, organism-based; details: cortical neurone
Outline: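 Mixed rat cortical cell cultures exposed to compound at 0.25−50 μM for 48 h; dead neurons stained with Trypan blue and counted microscopically to quantify neuronal damage.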

[5] = target: Amyloid-beta precursor protein (Homo sapiens) (UniProt P05067); test: Inhibition of amyloid beta (1 to 42) (unknown origin) self-aggregation assessed as residual amyloid beta 42 monomer level at 50 uM after 24 hrs by ESI-IT-MS analysis; outline: as §1
[6] = target: Amyloid-beta precursor protein (Homo sapiens) (UniProt P05067); test: Inhibition of amyloid beta (1 to 42) (unknown origin) self-aggregation assessed as increase in oxidized amyloid beta 42 monomer level after 24 hrs by ESI-IT-MS analysis; outline: as §1
[7] = target: Amyloid-beta precursor protein (Homo sapiens) (UniProt P05067); test: Inhibition of amyloid beta (1 to 42) (unknown origin) self-aggregation assessed as residual amyloid beta 42 monomer level at 10 uM after 24 hrs by ESI-IT-MS analysis; outline: as §1
[8] = target: Amyloid-beta precursor protein (Homo sapiens) (UniProt P05067); test: Inhibition of amyloid beta (1 to 42) (unknown origin) self-aggregation assessed as increase in oxidized amyloid beta 42 monomer level at 50 uM after 24 hrs by ESI-IT-MS analysis relative to control; outline: as §1
[9] = target: Amyloid-beta precursor protein (Homo sapiens) (UniProt P05067); test: Inhibition of amyloid beta (1 to 42) (unknown origin) self-aggregation at 50 uM after 24 hrs by ESI-IT-MS analysis; outline: as §1
[10] = target: Amyloid-beta precursor protein (Homo sapiens) (UniProt P05067); test: Inhibition of amyloid beta (1 to 42) (unknown origin) self-aggregation assessed as residual amyloid beta 42 monomer level at 2 uM after 24 hrs by ESI-IT-MS analysis; outline: as §1
[11] = system: neuronal; test: Neuroprotective activity against human amyloid beta (1 to 42)-induced neuronal cell death in rat mixed cortical neurons assessed as decrease in number of dead neurons up to 25 uM incubated for 72 hrs by trypan blue dye based phase contrast microscopic analysis
Outline: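 Rat mixed cortical cultures exposed to Aβ42 oligomers preformed by 72 h incubation, with compound added separately; 72 h exposure. Trypan blue–stained dead neurons counted in three random fields/well; means ± SEM of nine determinations.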

[12] = target: Amyloid-beta precursor protein (Homo sapiens) (UniProt P05067); test: Neuroprotective activity against amyloid beta (1 to 42) (unknown origin)-induced neuronal cell death in rat mixed cortical neurons assessed as number of dead neurons at 5 uM incubated for 72 hrs by trypan blue dye based phase contrast microscopic analysis (reference value: 71.7 +/- 3.1)
Outline: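 100 μM Aβ42 preincubated 72 h alone or with 5-fold molar excess of inhibitor, then added to rat mixed cortical cultures for a further 72 h (final inhibitor 5 μM). Dead neurons stained with Trypan blue, counted in three random microscopic fields/well; means ± SEM of nine determinations.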

[13] = target: Amyloid-beta precursor protein (Homo sapiens) (UniProt P05067); test: Inhibition of amyloid beta (1 to 42) (unknown origin) self-aggregation assessed as increase in oxidized amyloid beta 42 monomer level at 2 uM after 24 hrs by ESI-IT-MS analysis relative to control; outline: as §1
[14] = target: Amyloid-beta precursor protein (Homo sapiens) (UniProt P05067); test: Inhibition of amyloid beta (1 to 42) (unknown origin) self-aggregation at 2 uM after 24 hrs by ESI-IT-MS analysis; outline: as §1
[15] = target: Amyloid-beta precursor protein (Homo sapiens) (UniProt P05067); test: Inhibition of amyloid beta (1 to 42) (unknown origin) self-aggregation assessed as increase in oxidized amyloid beta 42 monomer level at 10 uM after 24 hrs by ESI-IT-MS analysis relative to control; outline: as §1

Chain of Amyloid-beta precursor protein (Homo sapiens) (P05067 whole entry): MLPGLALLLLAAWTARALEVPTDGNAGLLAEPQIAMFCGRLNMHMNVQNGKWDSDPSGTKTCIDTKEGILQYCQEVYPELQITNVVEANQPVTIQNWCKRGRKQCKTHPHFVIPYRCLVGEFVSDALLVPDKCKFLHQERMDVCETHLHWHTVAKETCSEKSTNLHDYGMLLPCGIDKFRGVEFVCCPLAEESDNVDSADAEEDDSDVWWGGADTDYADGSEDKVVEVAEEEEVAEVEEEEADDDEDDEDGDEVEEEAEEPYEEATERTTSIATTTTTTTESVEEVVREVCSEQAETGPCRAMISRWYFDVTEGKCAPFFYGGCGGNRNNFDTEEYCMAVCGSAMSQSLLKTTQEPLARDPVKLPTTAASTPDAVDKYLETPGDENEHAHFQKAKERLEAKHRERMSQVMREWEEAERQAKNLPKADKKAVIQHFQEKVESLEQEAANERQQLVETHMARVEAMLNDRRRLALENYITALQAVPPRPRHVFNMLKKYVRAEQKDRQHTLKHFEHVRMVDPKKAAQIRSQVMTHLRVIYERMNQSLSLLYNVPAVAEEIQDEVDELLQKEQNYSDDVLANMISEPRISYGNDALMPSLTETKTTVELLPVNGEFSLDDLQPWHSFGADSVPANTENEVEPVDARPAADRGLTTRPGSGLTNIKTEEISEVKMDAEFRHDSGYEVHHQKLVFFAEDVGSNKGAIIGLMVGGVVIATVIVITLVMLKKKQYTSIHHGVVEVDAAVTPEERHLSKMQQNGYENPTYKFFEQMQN

- inhibition [1]: < 10%
Compound: NCCCNCCCCNCCCNC(=O)CCC(=O)N1C/C(=C\c2ccccc2)C(=O)/C(=C/c2ccccc2)C1

- inhibition [1]: < 10%
Compound: COc1ccc(/C=C2/CN(C(=O)CCC(=O)NCCCNCCCCNCCCN)C/C(=C\c3ccc(OC)c(OC)c3)C2=O)cc1OC

- inhibition [1]: < 10%
Compound: COc1cc(/C=C2\CN(C(=O)CCC(=O)NCCCNCCCCNCCCN)C/C(=C\c3ccc(O)c(OC)c3)C2=O)ccc1O
- Activity [2]: Active

- inhibition [1]: < 10%
Compound: NCCCNCCCCNCCCNC(=O)CCC(=O)N1C/C(=C\c2ccc(O)cc2)C(=O)/C(=C/c2ccc(O)cc2)C1
- Activity [3]: Dose-dependent effect

Compound: Cl.O=C1/C(=C/c2ccc(O)c(O)c2)CNC/C1=C\c1ccc(O)c(O)c1
- Activity [4]: Non-Toxic
- Activity [5]: 61.9%
- inhibition [6]: Dose-dependent effect
- Activity [7]: 20.5%
- fold change (FC) [8]: 2.56
- inhibition [9]: 54.1%

- inhibition [1]: < 10%
Compound: NCCCNCCCCNCCCNC(=O)CCC(=O)N1C/C(=C/c2cccc(O)c2)C(=O)/C(=C/c2cccc(O)c2)C1

Compound: NCCCNCCCCNCCCNC(=O)CCC(=O)N1C/C(=C/c2ccc(O)c(O)c2)C(=O)/C(=C/c2ccc(O)c(O)c2)C1.O=C(O)C(F)(F)F
- Activity [4]: Non-Toxic
- Activity [10]: 27%
- inhibition [6]: Dose-dependent effect
- Activity [11]: Active
- Activity [7]: 53%
- Activity [12]: 46.5
- fold change (FC) [13]: 1.46
- inhibition [14]: 12%
- fold change (FC) [8]: 2.79
- fold change (FC) [15]: 2.14
- Activity [3]: Dose-dependent effect

Reference: ChEMBL document CHEMBL3864188, “Polyamine Conjugation as a Promising Strategy To Target Amyloid Aggregation in the Framework of Alzheimer's Disease” (ACS Med Chem Lett, 2016)
